# Only some compounds are listed: those with a hit (about 2.7% of all), similar ones and a draw of the others.
# OXTR potentiator – human OXTR potentiators, primary screen, fluorescence, CHO-OTR cells, Fluo-8 calcium; AID 2445, 2010; activation, % at 3 µM; 0.061% of 320,000 active; Fluo-8 calcium fluorescence, potentiator mode; 0% = oxytocin EC15, 100% = EC100;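 active = activation above that plate's cutoff, the mean activation of tested compounds plus 3 SD, cut at about 6.6% in these data, passing the limit was not always enough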
# Target sequence (P30559 whole entry, looked up): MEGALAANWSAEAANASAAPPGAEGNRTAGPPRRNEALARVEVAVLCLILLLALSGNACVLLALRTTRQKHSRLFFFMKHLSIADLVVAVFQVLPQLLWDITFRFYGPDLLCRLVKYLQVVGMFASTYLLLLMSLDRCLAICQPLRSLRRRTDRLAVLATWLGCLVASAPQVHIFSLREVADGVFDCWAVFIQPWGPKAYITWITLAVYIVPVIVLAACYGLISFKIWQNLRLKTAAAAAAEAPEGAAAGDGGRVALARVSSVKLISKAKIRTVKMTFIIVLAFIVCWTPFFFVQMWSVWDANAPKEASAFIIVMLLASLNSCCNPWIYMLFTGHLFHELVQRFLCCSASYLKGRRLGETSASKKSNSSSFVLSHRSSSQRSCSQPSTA
#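 Replication – single well per compound, singlicate · Assay system – CHO cell line stably expressing human OTR · Timing – 6 min pre-incubation, 100 s read · Measure – normalized max/min fluorescence ratio, % activation · Doses – 3.0 µM, one dose · Detection – Fluo-8 calcium dye fluorescence · Probe or stimulus – oxytocin near EC15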
# OX1R antag-1 – OX1R (HCRTR1) antagonists, primary screen, fluorescence, CHO/OX1R cells, Fluo-8 calcium, orexin A | 0.43% of 330,000 active | Orexin/Hypocretin receptor type 1 (Homo sapiens), O43613 | Fluo-8 calcium fluorescence | inhibition, % at 5 µM;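 active = inhibition above its plate's threshold, mean inhibition of all tested compounds on the plate plus 3 SD, cut at about 37% in these data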
# CHO parental Ca – ATP-evoked calcium signal inhibitors, parental CHO, primary screen, counter-screen for OX1R antagonist project, cell-based, fluorescence, Fluo-8 calcium dye. inhibition, % at 5.6 µM. 0.63% of 330,000 active. AID 463079, 2010. parental CHO-K1, ATP-induced calcium, Fluo-8 fluorescence;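 active = inhibition above that plate's mean sample inhibition plus 3 SD, cut at about 26% in these data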
#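 Test system: parental CHO cells; detection: calcium-sensitive Fluo-8 fluorescence; evaluation: percent inhibition of calcium signal; also added: ATP as calcium-mobilizing challenge; repeats: one well per compound; control set: ATP-challenged DMSO wells low, unchallenged DMSO wells high; compound: single nominal dose of 5.6 µM per compound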
# V1aR counter – agonists of human V1a receptor, primary screen, counter-screen for OXTR agonist project, fluorescence, CHO-V1R cells. Vasopressin V1a receptor (Homo sapiens), P37288. Fluo-8 calcium fluorescence, agonist mode; 0% DMSO, 100% 3 nM vasopressin. activation, % at 3 µM. 0.25% of 320,000 active. AID 2797, 2010;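 active = activation above the mean activation of all tested compounds plus 3 SD, per screening run, cut at about 20% in these data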;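 note: signal is peak over basal fluorescence ratio across a 100 second FLIPR read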
# OX1R antag-2 – antagonists of human orexin 1 receptor (OX1R). Orexin/Hypocretin receptor type 1 (Homo sapiens), O43613. OX1R-expressing cells, FRET antagonist read-out. inhibition, % at 6.6 µM. 1.8% of 330,000 active. AID 485270, 2010; in the data active = inhibition mostly above about 38%, no sharp cut-off; inactive = mostly below about 40%
# OXTR ag – human OXTR agonists, primary screen, fluorescence, CHO-OTR cells, Fluo-8 calcium; 0.32% of 320,000 active; AID 2435, 2010; activation, % at 3 µM; Fluo-8 calcium fluorescence; normalized: DMSO 0%, oxytocin 100%;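 active = activation above the mean of all tested compounds plus 3 SD, cutoff set per screening run, cut at about 20% in these data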;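 note: peak over basal fluorescence ratio from a 100 s FLIPR kinetic read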
# OX1R Ca confirm – OX1R (HCRTR1) antagonists, confirmation, fluorescence, CHO/OX1R cells, Fluo-8 calcium, orexin A; AID 492963, 2010; inhibition, % at 5 µM; 38% of 1,100 active; shares compounds with OX1R antag-1; orexin A calcium Fluo-8 fluorescence; in the data active = inhibition above about 29%
# CHO Ca triplic – ATP-evoked calcium inhibition in parental CHO, counter-screen for OX1R antagonist project, cell-based, fluorescence, CHO-K1, triplicate | shares compounds with OX1R antag-1 | ATP-induced calcium, Fluo-8 fluorescence | inhibition, % at 5.6 µM | 9.3% of 1,100 active;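 active = inhibition above a per-plate limit, the mean inhibition of that plate's test compounds plus 3 SD, cut at about 25% in these data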
# OX1R HTRF conf – OX1R (HCRTR1) antagonists, confirmation, cell-based, HTRF. shares compounds with OX1R antag-2. OX1R-expressing cells, HTRF antagonist assay. inhibition, % at 6.6 µM. 49% of 1,800 active. AID 492964, 2010; in the data active = inhibition above about 55%;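 note: CHO cells expressing OX1R stimulated with orexin A at about EC80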
# CHO-K1 HTRF – signal inhibition in parental CHO-K1 cells, counter-screen for OX1R antagonist project, cell-based, HTRF. shares compounds with OX1R antag-2. HTRF counterscreen. inhibition, % at 6.6 µM. 48% of 1,800 active; in the data active = inhibition above about 17%
# Numbers stand for hits; i = inactive; nt = no result given.
SMILES,OXTR potentiator,OX1R antag-1,CHO parental Ca,V1aR counter,OX1R antag-2,OXTR ag,OX1R Ca confirm,CHO Ca triplic,OX1R HTRF conf,CHO-K1 HTRF
COc1ccc(-c2noc(C3CCCN(S(=O)(=O)c4ccc(C)c(Cl)c4)C3)n2)cc1OC (stereo unspecified),i,i,i,i,i,i,nt,nt,nt,nt
Cc1ccc(Cn2nc(C)cc2C(=O)Nc2ccc(Cl)cc2)cc1,i,i,i,i,56,i,i,i,62,i
O=C(CN1CCN(Cc2ccccc2Cl)CC1)N=Nc1c(O)[nH]c2ccccc12,i,i,i,i,i,i,nt,nt,nt,nt
Cc1ccc2c(c1)Cc1nc3ccccc3nc1-2,i,i,i,i,87,i,33,i,90,i
CCOc1ccccc1-c1nc(-c2ccc(NC(=O)c3ccc(Br)o3)cc2)no1,i,i,i,i,69,i,i,i,79,18
COc1ccc(C)cc1NC(=O)c1ccccc1NS(=O)(=O)c1ccc(Cl)s1,i,i,i,i,62,i,i,46,i,i
CCOc1ccccc1NC(=O)NC1(C(=O)NCc2cccnc2)CCCCC1,i,i,i,i,i,i,nt,nt,nt,nt
Cn1c2ccccc2c2cc(/C=N/NC(=O)c3ccccc3F)ccc21,i,i,i,i,102,i,i,i,94,i
CC(C)(C)NC(=O)C(Cc1ccccc1)NS(=O)(=O)c1cccc2nsnc12 (stereo unspecified),i,i,i,i,116,i,i,i,80,17
CC(NCC(=O)Nc1ccccc1C(=O)NC1CC1)c1ccc(F)cc1F (stereo unspecified),i,57,i,i,68,i,44,i,87,i
CCCCCCNC(=O)CC(c1ccccc1)c1cc(Br)ccc1O (stereo unspecified),i,i,i,i,i,i,i,i,nt,nt
Cc1oc(-c2cccc3ccccc23)nc1CN1CCN(c2ncnc3ccccc23)CC1,i,i,i,i,i,i,i,i,nt,nt
Cc1ccc(S(=O)(=O)N2[C@@H](c3cccc(Cl)c3)C(C(=O)O)=CC[C@H]2c2ccc(C(C)C)cc2)cc1,i,i,i,i,70,i,i,i,77,i
Cc1nc2cc(NC(=O)COc3ccccc3C#N)ccc2n1-c1ccccc1,i,102,i,i,122,i,83,i,92,i
CC(NS(=O)(=O)c1cccc(C(=O)NCc2ccncc2)c1)c1ccccc1 (stereo unspecified),i,i,i,i,i,i,nt,nt,nt,nt
COc1ccccc1OCC(=O)c1[nH]c(C)c(C(C)=O)c1C,i,i,i,i,82,i,30,26,i,27
O=C1C2CCCCN2C(=O)N1CCN1CCN(c2ccc([N+](=O)[O-])cc2)CC1 (stereo unspecified),i,i,i,i,i,i,nt,nt,nt,nt
CCn1c(C)csc1=NC(=O)c1ccccc1O,i,54,i,i,95,i,42,i,90,i
O=C(C1CCN(S(=O)(=O)c2cccc3nsnc23)CC1)N1CCN(c2ccccc2F)CC1,i,i,i,i,i,i,nt,nt,nt,nt
CC(C)C(NS(=O)(=O)c1ccc2c(c1)C(C)(C)C(=O)N2C)C(=O)NCc1ccccc1Cl (stereo unspecified),i,i,i,i,i,i,nt,nt,nt,nt
Cc1ccc(NC(=O)CSCC(=O)Nc2ccc(S(=O)(=O)N3CCOCC3)cc2)cc1,i,i,i,i,i,i,nt,nt,nt,nt
Cn1cc([N+](=O)[O-])cc1-c1nc2ccccc2n1C,i,i,i,i,i,i,nt,nt,nt,nt
C=CCn1c2ccccc2c(=O)c2cc(C#Cc3cc(OC)cc(OC)c3)ccc21,i,69,i,i,47,i,45,i,66,20
O=[N+]([O-])c1cccc(-c2nc(-c3cccs3)c(-c3cccs3)[nH]2)c1,i,i,i,i,99,i,i,i,74,i
CCC(=O)c1ccc(OCC(=O)OCC(=O)NCCCc2ccccc2)cc1,i,i,i,i,i,i,nt,nt,nt,nt
SMILES,OXTR potentiator,OX1R antag-1,CHO parental Ca,V1aR counter,OX1R antag-2,OXTR ag,OX1R Ca confirm,CHO Ca triplic,OX1R HTRF conf,CHO-K1 HTRF
C=CCOc1cccc(C(=O)/C=C2/C(=O)Nc3ccccc32)c1,i,i,i,i,i,i,i,i,nt,nt
O=C(Nc1ccc2c(c1)OCCO2)c1ccc2ccccc2n1,i,i,i,i,107,i,i,i,87,i
O=C(N/N=C/c1c[nH]c2ccccc12)c1sc2ccccc2c1Cl,i,i,i,i,90,i,41,i,63,i
COc1ccc(OC)c(COC(=O)c2cccc(S(=O)(=O)N3CCCCC3)c2)c1,i,i,i,i,i,i,nt,nt,nt,nt
COC(=O)C1CCN(C(=O)COC(=O)C2CCN(S(=O)(=O)c3ccc(C)c(C)c3)CC2)CC1,i,i,i,i,i,i,nt,nt,nt,nt
O=C(CN1C(=O)/C(=C\c2cccc(Br)c2)Oc2ccccc21)NCC1CCCO1 (stereo unspecified),i,i,i,i,67,i,79,i,90,i
COc1ccc(Br)cc1/C=C/C(=O)Nc1ccc2ccccc2c1,i,46,i,i,91,i,i,i,89,i
COc1ccccc1-c1nnc2sc(COc3ccccc3)nn12,i,i,i,i,i,i,nt,nt,nt,nt
O=C(Nc1cc(Sc2ccccn2)cc([N+](=O)[O-])c1)c1ccc(Cl)cc1,i,i,i,i,94,i,i,i,i,i
CC1CCN(C(=O)c2[nH]cnc2C(=O)Nc2ccc(Cl)cc2)CC1,i,i,i,i,i,i,nt,nt,nt,nt
O=C(CSc1ccc(S(=O)(=O)N2CCOCC2)cn1)Nc1ccc(F)c(F)c1,i,i,i,i,i,i,i,i,nt,nt
Cc1cc(C)cc(Nc2ccc3nonc3c2[N+](=O)[O-])c1,i,i,i,i,i,i,nt,nt,nt,nt
O=C1c2ccccc2NC(c2c(Cl)cccc2Cl)N1Cc1ccccc1 (stereo unspecified),i,i,i,i,82,i,i,i,i,i
